Data published in ChEMBL document CHEMBL1641401, “Synthesis of antimitotic polyalkoxyphenyl derivatives of combretastatin using plant allylpolyalkoxybenzenes” (2010).
Active and inactive are the calls of the source.

Columns and labels:
Paracentrotus lividus [1] = experiment: Antimitotic activity against Paracentrotus lividus embryo assessed as embryo spinning after 0.5 to 20 hrs post dose by sea urchin embryo assay; type: functional
How it was run: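 Free-swimming blastulae from the same culture treated just after hatching (9-12 h post-fertilization) in filtered seawater at room temperature. Final DMSO at most 0.05%, EtOH at most 1%. Tubulin destabilization scored microscopically as loss of forward movement, settling to the vessel bottom and rapid spinning about the animal-vegetal axis.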

Paracentrotus lividus [2] = experiment: Antimitotic activity against Paracentrotus lividus embryo assessed as cleavage arrest after 2.5 to 6 hrs post fertilization by sea urchin embryo assay; type: functional
How it was run: (§1)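 Fertilized sea urchin eggs, cultured at room temperature in filtered seawater with paddle agitation (60 rpm), exposed 10-25 min post-fertilization (45-60 min before first cleavage) to 2-fold decreasing concentrations as a monolayer, up to 2000 embryos/mL. Stocks: 5 mM in 95% EtOH, or 5-20 mM in DMSO then 10-fold diluted in 95% EtOH. Cleavage scored microscopically 2.5-6 h post-fertilization. EC = threshold concentration causing cleavage alteration with death before hatching or full arrest.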

Paracentrotus lividus [3] = experiment: Antimitotic activity against Paracentrotus lividus embryo assessed as cleavage alteration after 2.5 to 6 hrs post fertilization by sea urchin embryo assay; type: functional; how it was run: as §1
Paracentrotus lividus [4] = experiment: Antimitotic activity against Paracentrotus lividus embryo assessed as cleavage alteration up to 80 to 100 uM after 2.5 to 6 hrs post fertilization by sea urchin embryo assay; type: functional, organism-based
How it was run: (§2)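 Fertilized sea urchin eggs, treated 10-25 min after fertilization (45-60 min before first cleavage), exposed to 2-fold decreasing concentrations; monolayer in filtered seawater at room temperature, up to 2000 embryos/mL. Compounds from EtOH or DMSO stocks diluted in 95% EtOH; final DMSO ≤0.05%, EtOH ≤1%. Cleavage scored microscopically 2.5-6 h post-fertilization; EC = threshold concentration causing cleavage alteration with death before hatching or full mitotic arrest.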

Paracentrotus lividus [5] = experiment: Antimitotic activity against Paracentrotus lividus embryo assessed as cleavage alteration up to 5 uM after 2.5 to 6 hrs post fertilization by sea urchin embryo assay; type: functional, organism-based; how it was run: as §2

Row | Compound | EC (Paracentrotus lividus [1]) [µM] | EC (Paracentrotus lividus [2]) [µM] | EC (Paracentrotus lividus [3]) [µM] | Activity (Paracentrotus lividus [4]) | Activity (Paracentrotus lividus [5])
1 | C/C=C/c1cc(OC)c2c(c1)OCO2 [ISOMYRISTICIN] | >5 | >5 | >5 | – | –
2 | COc1ccc(-c2nnc(-c3ccc(OC)c(OC)c3)o2)cc1OC | 5 | 10 | 0.5 | – | –
3 | COc1ccc(/C=C/c2ccc3c(c2)OCCO3)cc1O | 2 | 1 | 0.1 | – | –
4 | COc1ccc(/C=C\c2cc(OC)c3c(c2)OCO3)cc1O [Combretastatin A-2] | 0.05 | 0.01 | 0.002 | – | –
5 | COc1ccc(/C=C\c2cc(OC)c3c(c2OC)OCO3)cc1O | 1 | 0.1 | 0.02 | – | –
6 | C=CCc1cc(OC)c2c(c1OC)OCO2 | – | – | – | inactive | –
7 | COc1ccc(/C=C/c2cc3c(cc2OC)OCCO3)cc1O | >5 | 2 | 0.1 | – | –
8 | COc1ccc(/C=C\c2cc(OC)c3c(c2)OCCO3)cc1O | 0.05 | 0.01 | 0.002 | – | –
9 | C/C=C/c1cc2c(c(OC)c1OC)OCO2 [ISODILLAPIOL] | >100 | 80 | 20 | – | –
10 | COc1ccc(/C=C\c2cc(OC)c(OC)c(OC)c2OC)cc1O | 1 | 0.1 | 0.02 | – | –
11 | C/C=C/c1cc(OC)c(OC)c(OC)c1OC | – | – | – | – | inactive
12 | COc1ccc(-c2nnc(-c3cc(OC)c(OC)c(OC)c3)o2)cc1O | >4 | >4 | >4 | – | –
13 | COc1ccc(-c2nc(-c3cc4c(c(OC)c3OC)OCO4)no2)cc1O | >4 | >4 | >4 | – | –
14 | COc1ccc(/C=C\c2cc(OC)c(OC)c(OC)c2)cc1OP(=O)([O-])[O-].[Na+].[Na+] [FOSBRETABULIN DISODIUM] | 1 | 0.01 | 0.005 | – | –
15 | COc1ccc(/C=C/c2cc(OC)c(OC)c(OC)c2OC)cc1O | 5 | 1 | 0.1 | – | –
16 | C=CCc1cc(OC)c2c(c1)OCO2 | – | – | – | inactive | –
17 | COc1ccc(-c2nc(-c3cc(OC)c4c(c3OC)OCO4)no2)cc1O | >4 | >4 | >4 | – | –
18 | COc1cc(-c2nnc(-c3cc(OC)c4c(c3)OCO4)o2)cc(OC)c1OC | >5 | 2 | 0.5 | – | –
19 | COc1ccc(/C=C/c2cc3c(c(OC)c2OC)OCO3)cc1O | 5 | 4 | 0.1 | – | –
20 | COc1ccc(-c2nc(-c3cc(OC)c4c(c3)OCO4)no2)cc1O | >4 | >4 | 4 | – | –
21 | COc1ccc(-c2nnc(-c3cc4c(c(OC)c3OC)OCO4)[nH]2)cc1O | >4 | >4 | 4 | – | –

Row | Compound | EC (Paracentrotus lividus [1]) [µM] | EC (Paracentrotus lividus [2]) [µM] | EC (Paracentrotus lividus [3]) [µM] | Activity (Paracentrotus lividus [4]) | Activity (Paracentrotus lividus [5])
22 | COc1ccc(/C=C\c2cc3c(cc2OC)OCCO3)cc1O | 1 | 0.2 | 0.02 | – | –
23 | COc1ccc(-c2nnc(-c3cc(OC)c4c(c3)OCO4)[nH]2)cc1O | >5 | >4 | 2 | – | –
24 | COc1ccc(/C=C/c2cc(OC)c3c(c2)OCCO3)cc1O | 2 | 0.1 | 0.02 | – | –
25 | COc1ccc(-c2nnc(-c3cc(OC)c4c(c3)OCO4)o2)cc1O | >5 | 2 | 0.5 | – | –
26 | COc1ccc(-c2nc(Cc3cc(OC)c4c(c3OC)OCO4)no2)cc1O | >5 | >4 | 4 | – | –
27 | COc1ccc(-c2nnc(-c3cccc(F)c3)o2)cc1OC | >5 | >4 | 1 | – | –
28 | COc1cccc(-c2nnc(-c3ccc(OC)c(OC)c3)o2)c1 | 2 | 4 | 0.05 | – | –
29 | C=CCc1cc2c(c(OC)c1OC)OCO2 | – | – | – | inactive | –
30 | COc1ccc(/C=C/c2cc(OC)c3c(c2)OCO3)cc1O | 1 | 0.1 | 0.02 | – | –
31 | C/C=C/c1cc(OC)c2c(c1OC)OCO2 [ISOAPIOL] | >10 | 8 | 2 | – | –
32 | COc1cc(-c2noc(-c3ccc4c(c3)OCO4)n2)cc(OC)c1OC | >4 | >4 | >4 | – | –
33 | COc1ccc(-c2nc(-c3c(Cl)c(OC)c4c(c3OC)OCO4)no2)cc1O | – | >4 | >4 | – | –
34 | COc1ccc(/C=C/c2cc(OC)c3c(c2OC)OCO3)cc1O | 5 | 4 | 0.5 | – | –
35 | COc1ccc(/C=C\c2ccc3c(c2)OCCO3)cc1O | 1 | 0.5 | 0.02 | – | –
36 | COc1cc(/C=C/c2cc(OC)c3c(c2OC)OCO3)ccc1O | >5 | >4 | >4 | – | –
37 | COc1ccc(-c2nnc(-c3cc(OC)c(OC)c(OC)c3)[nH]2)cc1O | >4 | >4 | 4 | – | –
38 | COc1ccc(/C=C(/C(=O)O)c2cc(OC)c(OC)c(OC)c2)cc1O | >11.2 | >11.2 | >11.2 | – | –
39 | COc1ccc(/C=C\c2cc(OC)c(OC)c(OC)c2)cc1O [COMBRETASTATIN A4] | 0.05 | 0.01 | 0.002 | – | –
40 | COc1ccc(/C=C\c2cc3c(c(OC)c2OC)OCO3)cc1O | 0.5 | 0.2 | 0.01 | – | –
41 | COc1ccc(-c2nnc(-c3cc(OC)c4c(c3OC)OCO4)[nH]2)cc1O | >4 | >4 | >4 | – | –
